Test results as given in ChEMBL document CHEMBL4842351, “Synthesis and evaluation of novel and potent protease activated receptor 4 (PAR4) antagonists based on a quinazolin-4(3H)-one scaffold” (Eur J Med Chem, 2021).

Tests used:
[1] = target: T1, Proteinase-activated receptor 4 (Homo sapiens) (UniProt Q96RI0); assay: Antagonist activity at PAR4 in human platelet-rich plasma assessed as inhibition of PAR4 AP AYPGKF-NH2-induced platelet aggregation at 0.2 uM by photo-turbidimetry assay relative to control; assay type: functional
T1 sequence (whole entry): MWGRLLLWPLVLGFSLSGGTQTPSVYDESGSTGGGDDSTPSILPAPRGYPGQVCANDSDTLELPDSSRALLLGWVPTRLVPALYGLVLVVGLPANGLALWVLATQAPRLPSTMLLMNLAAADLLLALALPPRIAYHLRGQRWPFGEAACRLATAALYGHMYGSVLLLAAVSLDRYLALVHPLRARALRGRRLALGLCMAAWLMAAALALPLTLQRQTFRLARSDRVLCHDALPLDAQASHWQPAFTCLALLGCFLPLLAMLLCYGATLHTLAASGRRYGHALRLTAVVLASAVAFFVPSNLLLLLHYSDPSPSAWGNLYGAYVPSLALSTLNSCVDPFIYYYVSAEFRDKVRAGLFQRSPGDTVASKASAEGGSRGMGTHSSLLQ
Outline: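 Human PRP from donated blood, spun at 160×g for 15 min, then adjusted to 3×10⁸/mL with PPP (2000×g, 15 min). Compound or saline vehicle preincubated with PRP for 5 min at 37 °C. Aggregation induced by AYPGKF-NH₂; maximal aggregation measured by light transmittance for 5 min. Percent inhibition at a single point; IC50 from ≥5 concentrations by curve fitting.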

[2] = target: T2, Proteinase-activated receptor 1 (Homo sapiens, UniProt P25116); assay: Antagonist activity at human PAR1 expressed in Ga15-HEK293 cells assessed as reduction in PAR1 AP SFFLRR-NH2-induced cytosolic calcium incubated for 24 hrs by FLIPR - calcium mobilization assay; assay type: functional, cell-based
T2 sequence (P25116 whole entry): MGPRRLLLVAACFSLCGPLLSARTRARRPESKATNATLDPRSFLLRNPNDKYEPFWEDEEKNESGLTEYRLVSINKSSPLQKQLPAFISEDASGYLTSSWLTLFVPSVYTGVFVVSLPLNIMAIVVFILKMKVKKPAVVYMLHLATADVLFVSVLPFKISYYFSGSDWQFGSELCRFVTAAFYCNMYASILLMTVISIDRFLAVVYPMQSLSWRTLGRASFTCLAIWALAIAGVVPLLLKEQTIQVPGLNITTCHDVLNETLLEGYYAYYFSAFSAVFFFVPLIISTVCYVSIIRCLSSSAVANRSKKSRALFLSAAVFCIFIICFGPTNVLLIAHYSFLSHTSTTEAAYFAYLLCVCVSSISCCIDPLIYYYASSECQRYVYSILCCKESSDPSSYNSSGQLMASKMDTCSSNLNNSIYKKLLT
Outline: (§1)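 HEK293/Gα15 cells stably expressing human PAR1, PAR2 or PAR4, seeded at 45,000 cells/well and grown for 24 h at 37 °C, 5% CO₂. Cells loaded with calcium dye for 60 min at 37 °C in the dark. Compounds diluted from DMSO in HBSS and preincubated in the dark at room temperature. Agonists: SFFLRR (PAR1), 2-furoyl-LIGRLO-NH₂ (PAR2), AYPGKF-NH₂ (PAR4). Fluorescence read on FLIPR; 10-point half-log curves; mean of ≥2 determinations.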

[3] = target: T3, Proteinase-activated receptor 4 (Homo sapiens, UniProt Q96RI0); assay: Antagonist activity at human PAR4 expressed in Ga15-HEK293 cells assessed as reduction in PAR4 AP AYPGKF-NH2-induced cytosolic calcium incubated for 24 hrs by FLIPR - calcium mobilization assay; assay type: functional, cell-based; outline: as §1
T3 sequence (Q96RI0 whole entry): T1 sequence (whole entry)

[4] = target: T4, Proteinase-activated receptor 2 (Homo sapiens, UniProt P55085); assay: Antagonist activity at human PAR2 expressed in Ga15-HEK293 cells assessed as reduction in PAR2 AP 2-furoyl-LIGRLO-NH2-induced cytosolic calcium incubated for 24 hrs by FLIPR - calcium mobilization assay; assay type: functional, cell-based; outline: as §1
T4 sequence (P55085 whole entry): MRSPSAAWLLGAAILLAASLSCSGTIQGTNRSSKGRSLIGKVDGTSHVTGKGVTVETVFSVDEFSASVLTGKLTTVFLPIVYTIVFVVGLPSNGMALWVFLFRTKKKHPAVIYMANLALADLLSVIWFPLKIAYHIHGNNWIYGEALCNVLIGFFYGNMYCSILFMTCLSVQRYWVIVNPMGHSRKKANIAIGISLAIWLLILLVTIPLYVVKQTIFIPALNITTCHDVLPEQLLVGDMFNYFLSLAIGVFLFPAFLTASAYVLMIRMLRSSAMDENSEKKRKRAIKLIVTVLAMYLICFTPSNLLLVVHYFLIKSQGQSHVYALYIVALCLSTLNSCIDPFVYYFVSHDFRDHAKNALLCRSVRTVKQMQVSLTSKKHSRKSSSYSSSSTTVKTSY

Row | Compound | inhibition [1] | other results
1 | Cc1cc(-c2nc3c(s2)CCCC3)c2nc(C)n(C)c(=O)c2c1 | 17% | –
2 | Cc1cc(-c2nc3c(s2)CCCC3)c2ncn(C)c(=O)c2c1 | – | IC50 [2]: > 3.16 µM; IC50 [3]: 5.7 nM; IC50 [4]: > 1000 nM
3 | CCc1cc(-c2nc3c(Cl)cc(OC)cc3s2)c2ncn(C)c(=O)c2c1 | – | IC50 [2]: > 3.16 µM; IC50 [3]: 6.8 nM; IC50 [4]: > 1000 nM; inhibition ([1]; filed as antagonist): 92.8%
4 | Cc1cc(-c2nc3c(Cl)cc(OCCNS(=O)(=O)c4ccccc4)cc3s2)c2ncn(C)c(=O)c2c1 | 17.9% | –
5 | Cc1cc(-c2nc3c(Cl)cc(OCCNC(=O)OC(C)(C)C)cc3s2)c2ncn(C)c(=O)c2c1 | – | inhibition ([1]; filed as antagonist): 54.1%
6 | Cc1ccc(S(=O)(=O)NCCOc2cc(Cl)c3nc(-c4cc(C)cc5c(=O)n(C)cnc45)sc3c2)cc1 | 30.5% | –
7 | Cc1cc(-c2nc3c(Cl)cc(OCCNS(=O)(=O)c4ccc(Cl)cc4)cc3s2)c2ncn(C)c(=O)c2c1 | 32.3% | –
8 | Cc1cc(-c2nc3c(Cl)cc(Cl)cc3s2)c2ncn(C)c(=O)c2c1 | 21.3% | –
9 | CCn1cnc2c(-c3nc4c(Cl)cc(OC)cc4s3)cc(C)cc2c1=O | 36.5% | –
10 | COc1cc(F)c2nc(-c3cccc4c(=O)n(C)cnc34)sc2c1 | 18.7% | –
11 | Cc1cc(-c2cccc(Cl)c2Cl)c2ncn(C)c(=O)c2c1 | 34.3% | –
12 | Cc1cc(-c2nc3c(Cl)cc(OCCN)cc3s2)c2ncn(C)c(=O)c2c1 | 33.2% | –
13 | Cc1cc(-c2ccc(F)cc2O)c2ncn(C)c(=O)c2c1 | 6.5% | –
14 | Cc1cc(-c2nccs2)c2ncn(C)c(=O)c2c1 | 7.1% | –
15 | CCCCc1cc(-c2nc3c(Cl)cc(OC)cc3s2)c2ncn(C)c(=O)c2c1 | – | inhibition ([1]; filed as antagonist): 47.6%
16 | Cc1cc(-c2cccnc2)c2ncn(C)c(=O)c2c1 | 1.8% | –
17 | CCn1cnc2c(-c3nc4c(s3)CCCC4)cc(C)cc2c1=O | 26.8% | –
18 | COc1cc(Cl)c2nc(-c3cc(C)cc4c(=O)n(C)c(C)nc34)sc2c1 | 39.8% | –
19 | C#CCn1cnc2c(-c3nc4c(F)cc(OC)cc4s3)cc(C)cc2c1=O | 27.7% | –
20 | CCOCn1cnc2c(-c3nc4c(Cl)cc(OC)cc4s3)cc(C)cc2c1=O | – | inhibition ([1]; filed as antagonist): 91.2%
21 | Cn1cnc2c(-c3nc4c(s3)CCCC4)cccc2c1=O | 19.8% | –
